G6PDH CS: L. mesenteroides G6PDH inhibition counter-screen; 200,000 compounds, 0.12% hits; AID 1020; inhibition, % at 5 µM; Purified L. mesenteroides G6PDH, diaphorase/resazurin coupled fluorescence, 45 min
Diaph inh CS: counter-screen for diaphorase-based assays: diaphorase inhibitors and chemical oxidizers | diaphorase resazurin-to-resorufin fluorescence, NADH, 16 min; bacterial (C. kluyveri) enzyme, not human | inhibition, % at 20 µM | 190,000 compounds, 0.69% hits | AID 1217;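 active means primary screen inhibition at 20 µM above a set limit, cut at about 50% in these data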;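 further: plate controls were DMSO with full reaction for no effect and wells lacking NADH for full effect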
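material = Clostridium kluyveri diaphorase enzyme | amount = 0.14 U/mL diaphorase, enzyme working solution | schedule = incubation 16 min, room temperature | detection = fluorescence of resorufin formed from resazurin, Ex 544/Em 590 nm | benchmarks = positive control minus NADH, DMSO neutral control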
L major viab: inhibitors of Leishmania major promastigote growth | Leishmania major promastigotes, resazurin fluorescence viability | inhibition, % at 10 µM | 200,000 compounds, 9% hits | AID 1063;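 further: promastigotes grown with compound for 44 hours at 28 °C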
PfGluPho inh: PfG6PD (Plasmodium falciparum) enzyme inhibition; PfGluPho enzyme, NADPH resazurin-diaphorase fluorescence; inhibition, % at 20 µM; 350,000 compounds, 0.78% hits; AID 504690;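 active means inhibition reaching at least a set limit at 20 µM in the primary screen, cut at about 59% in these data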;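 further: 0% = DMSO wells with substrate and 100% = DMSO wells lacking glucose-6-phosphate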
Diaphorase act: activates diaphorase or chemically reduces, flagging diaphorase assay artifacts; Diaphorase/resazurin coupled assay, resorufin fluorescence, 16 min; stronger effect = higher value; 1 = vehicle wells, 0 = NADH-free wells; AID 1229; activation factor at 20 µM; 190,000 compounds, 0.005% hits;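 active means diaphorase activity raised at least twofold by the compound at 20 µM; inactive means activation factor below 2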
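Measured by – red resorufin fluorescence at 544/590 nm excitation/emission · Test system – Clostridium kluyveri diaphorase, purified enzyme · Incubation – reaction time 16 min, room temperature · Buffer or medium – 50 mM HEPES pH 7.4 with 4.542 mM MgCl2, 0.005% Tween 20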
DTT redox prof: compounds producing H2O2 with reducing agent – biochemical, NIH compound library profiling, artefact control for MLSCN library redox annotation, primary screen. DTT-dependent redox cycling H2O2, phenol red/HRP absorbance; 100% = 100 µM peroxide control, 0% = buffer. activation, % at 10 µM. 200,000 compounds, 0.03% hits. AID 878;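 active means activation of at least 50% relative to the plate's high and low controls in the primary single-dose screen; inactive means activation below 50%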;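 further: compound incubated with DTT at 0.8 mM final as the reducing agent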
* hit, by the source's call; . = not tested or not shown. This is one part of a sample in which hits are shown more often than they occur. Unless noted, no stated cut-off is given here; in the data, active means inhibition above about 50%; inactive means the rest.

SMILES	G6PDH CS	Diaph inh CS	L major viab	PfGluPho inh	Diaphorase act	DTT redox prof
O=C(CC1NC(=S)NC1=O)c1ccc(Cl)cc1 (centres undefined)	.	.	.	-1	.	.
CCOC(=O)Cc1csc(NC(=O)C(NC(=O)C2CCCCC2)C(C)C)n1 (centres undefined)	11	9	7	-7	0.9	-1
Cc1[nH]c(C)c(S(=O)(=O)NCc2ccco2)c1C(=O)N1CCCCC1	.	.	.	20	.	.
Cc1ccc(S(=O)(=O)CCC(=O)c2ccc(O)cc2O)cc1	0	21	100*	-1	0.8	2
O=C(Nc1ccccc1)c1ccc(N2CCN(c3ccccc3)CC2)c(S(=O)(=O)N2CCOCC2)c1	0	23	89*	6	0.8	0
N#CCC(=O)Nc1ccc(C(=O)OCC(=O)Nc2ccc3ccccc3c2)cc1	.	.	.	19	.	.
O=C(Nc1ccccc1)c1ccc2ccccc2n1	6	-4	-7	24	1	0
Cc1ccc2oc(C(Cl)(Cl)Cl)cc(=O)c2c1	3	19	56*	-11	0.8	-4
O=C(NNC(=O)c1cc(-c2ccc(Cl)cc2Cl)nc2ccccc12)Nc1ccccc1	0	-5	70*	4	1.1	-4
O=C(Nc1ccc(N2CCCCCC2)cc1)c1ccccc1Cl	9	18	57*	3	0.8	-2
Cc1ccc(CCN2CC(C(=O)NC3CCCCC3)CC2=O)cc1 (centres undefined)	.	.	.	11	.	.
COc1ccc(CN(C)C(=O)C2CSC3(C)CCC(=O)N23)cc1OC (centres undefined)	.	.	.	-13	.	.
CCOc1cc(NC(=S)Nc2cccc(OC)c2)c(OCC)cc1NC(=O)c1ccc(C)cc1	3	24	-3	18	0.8	-5
CCOC(=O)c1c(CSC(=N)N)n(-c2ccccc2)c2cc(Br)c(OC(C)=O)cc12	.	.	.	13	.	.
CN(Cc1ccno1)C(=O)CC1C(=O)NCCN1CC(c1ccccc1)c1ccccc1 (centres undefined)	18	48	-3	-3	0.5	1
Cc1ccccc1CC1(CO)CCCN(Cc2nc(-c3cccs3)oc2C)C1 (centres undefined)	-2	10	55*	-3	0.9	0
CC(C)NCCOCCOc1ccc(Cl)cc1Br	3	10	95*	-7	0.9	0
COc1ccc(NC(=O)C(=O)NCCC2=CCCCC2)c(OC)c1	-6	6	55*	-13	0.9	0
O=C(O)COc1ccc(-c2nnn(CC(=O)O)n2)cc1	-9	8	-4	-8	0.9	-3
Cn1nnc(NCc2cc(Br)ccc2OCc2cccs2)n1	5	12	89*	13	0.9	2
CC1CCCCN1c1nc(-c2ccncc2)nc2ccccc12 (centres undefined)	-2	40	81*	-9	0.6	2
Cc1oc2c(c1C(=O)NCc1cccnc1)C(=O)c1ccccc1C2=O	59*	0	100*	103*	1	0
CC1(C)C2CCC(C2)C1(C)NC(=O)CN1CCN(Cc2ccccc2)CC1 (centres undefined)	2	24	81*	2	0.8	0
Cc1cc(S(=O)(=O)Nc2cc(C)c(O)c(C)c2)c(C)s1	7	0	100*	22	1	0
Nc1c(N2CCCC2)cc(Cl)c2nonc12	57*	62*	86*	-72	0.4	6
COc1cccc(C(=O)NCc2ccc3c(c2)OCO3)c1OC	.	.	.	-7	.	.
O=[N+]([O-])c1ccc2nc(-c3ccc(OC(F)F)cc3)cn2c1	-4	10	-4	58	0.9	-1
Cc1cc(C(=O)N/N=C/c2cc(Br)ccc2OC(=O)c2ccc(Br)cc2)n[nH]1	-65	5	98*	.	0.9	1
CCCCCC1(C)NC(=S)N(c2ccccc2)N1 (centres undefined)	-3	-1	53*	11	1	0

Screening results deposited in PubChem BioAssay by several laboratories.
